Consider five compounds from ChEMBL document CHEMBL1127738, “14 alpha,14' beta-[Dithiobis[(2-oxo-2,1-ethanediyl)imino]]bis (7,8-dihydromorphinone) and 14 alpha,14' beta-[dithiobis[(2-oxo-2,1- ethanediyl)imino]]bis[7,8-dihydro-N-(cyclopropylmethyl)normorphinone]: chemistry and opioid binding properties” (J Med Chem, 1994).

For assay [1], the target named is Mu-type opioid receptor (Bos taurus) (UniProt P79350). Kind of assay: Effect of DTT on Wash-Resistant Inhibition of [3H]DAMGO by 10 nM. Put shortly: (§1)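 They were then given 40 mM DTT for 10 min at 4 °C in 2 mL of 50 mM Tris-HCl pH 7.5, followed by four centrifugal washes. […] Results are % of control without ligand or DTT; mean ± SE, three experiments in triplicate.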

Another assay concerns the target Mu-type opioid receptor (Bos taurus, UniProt P79350). Kind of assay: Evaluation for the inhibition of mu opioid binding to bovine striatal membranes by the affinity ligand 0.25 nM [3H]DAMGO radiolabeled opioid. More on the design: species or system Striatum, Membrane. Put shortly:
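Competition binding on bovine striatal membranes: twelve compound concentrations with radioligand in 1 mL of 50 mM Tris-HCl pH 7.5 at 25 °C, with 5 mM MgCl2 and 0.1 mM PMSF. Incubation was 60 min for [3H]DAMGO and [3H]U69,593 and 4 h for [3H]pCl-DPDPE. […] Filtration used PEI-soaked filters for the κ and δ ligands. Mean IC50 ± SE, three experiments.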

Assay [2] deals with Kappa-type opioid receptor (Homo sapiens) (UniProt P41145). Kind of assay: Evaluation for the ability of kappa opioids to protect the [3H]-DAMGO binding site from alkylation. The following applies: Bos taurus. Put shortly: (§2)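 Protection assay on TPCK-pretreated calf striatal membranes. Membranes were preincubated with 100 nM protecting opioid in 50 mM Tris-HCl pH 7.5 for 30 min at 37 °C. The disulfide ligand (40 or 80 nM) was then added for 2 min at 37 °C in 2 mL. After four centrifugal washes, 0.25 nM [3H]DAMGO binding was measured. Results are % of untreated control; mean ± SE, three experiments in triplicate.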

The target in assay [3] is Delta-type opioid receptor (Homo sapiens) (UniProt P41143). Kind of assay: Evaluation for the ability of delta opioids to protect the [3H]DAMGO binding site from alkylation. The following applies: Bos taurus. Put shortly: as §2
Assay [4] has as its target Mu-type opioid receptor (Bos taurus) (UniProt P79350). Kind of assay: Evaluation for the ability of mu opioid to protect the [3H]DAMGO binding site from alkylation.
The target is the same in assay [5]. Kind of assay: Effect of DTT on Wash-Resistant Inhibition of [3H]DAMGO at 10 nM of the compound. Put shortly:
as §1

Assay [6] shares this target. Kind of assay: Evaluation for the ability of mu opioids to protect the [3H]DAMGO binding site from alkylation. Put shortly: as §2

Square brackets hold non-standard residues; d marks the D form. Peptide text beside a SMILES is read from it. * marks the point of attachment. Tyr(Nα,Nα-allyl2) = C=CCN(CC=C)[C@@H](Cc1ccc(O)cc1)C(=O)*; Aib = CC(C)(N)C(=O)O

Sequence of Mu-type opioid receptor (Bos taurus) (P79350 whole entry): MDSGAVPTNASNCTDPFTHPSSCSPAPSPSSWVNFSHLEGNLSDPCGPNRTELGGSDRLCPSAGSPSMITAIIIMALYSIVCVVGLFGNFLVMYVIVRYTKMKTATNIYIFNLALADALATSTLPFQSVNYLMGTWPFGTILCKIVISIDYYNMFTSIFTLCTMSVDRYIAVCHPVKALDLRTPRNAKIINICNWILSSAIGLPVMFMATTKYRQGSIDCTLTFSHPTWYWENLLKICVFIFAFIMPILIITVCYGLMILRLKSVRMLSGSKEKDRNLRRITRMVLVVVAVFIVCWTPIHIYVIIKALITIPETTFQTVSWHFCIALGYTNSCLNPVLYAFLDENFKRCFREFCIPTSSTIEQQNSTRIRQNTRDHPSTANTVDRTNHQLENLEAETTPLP
Sequence of Mu-type opioid receptor (P79350 whole entry): as above
Sequence of Delta-type opioid receptor (Homo sapiens) (P41143 whole entry): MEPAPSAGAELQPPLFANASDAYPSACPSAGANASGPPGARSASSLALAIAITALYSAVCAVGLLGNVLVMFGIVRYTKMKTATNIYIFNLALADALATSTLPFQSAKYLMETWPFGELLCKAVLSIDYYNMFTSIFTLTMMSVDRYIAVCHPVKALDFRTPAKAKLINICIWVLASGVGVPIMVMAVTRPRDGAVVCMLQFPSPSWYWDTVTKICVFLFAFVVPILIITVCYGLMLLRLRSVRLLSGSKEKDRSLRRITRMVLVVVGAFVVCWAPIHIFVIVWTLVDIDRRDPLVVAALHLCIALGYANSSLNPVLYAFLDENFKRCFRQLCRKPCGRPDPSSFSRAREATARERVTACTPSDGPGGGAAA
Sequence of Kappa-type opioid receptor (Homo sapiens) (P41145 whole entry): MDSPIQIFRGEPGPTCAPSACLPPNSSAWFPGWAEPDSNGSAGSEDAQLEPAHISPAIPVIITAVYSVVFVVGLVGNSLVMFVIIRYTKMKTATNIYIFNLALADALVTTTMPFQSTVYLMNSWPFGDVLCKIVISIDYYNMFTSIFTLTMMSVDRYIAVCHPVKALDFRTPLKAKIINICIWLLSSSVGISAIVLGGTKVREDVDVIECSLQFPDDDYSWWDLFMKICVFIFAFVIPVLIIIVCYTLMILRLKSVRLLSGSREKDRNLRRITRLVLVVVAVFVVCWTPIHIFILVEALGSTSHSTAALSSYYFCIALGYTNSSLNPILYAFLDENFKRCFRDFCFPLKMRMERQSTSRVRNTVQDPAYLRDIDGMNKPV

Usually inhibition stands for the change of the read-out against control, counted positive when it falls. High values mean a strong effect, low ones a weak effect. One may read the IC50 as the concentration at which inhibition is half-maximal. High values mean weaker potency in that assay, low ones greater potency in that assay. Regarding `O=C(CSSCC(=O)N[C@@]12CCC(=O)[C@@H]3Oc4c(O)ccc5c4[C@@]31CCN(CC1CC1)[C@@H]2C5)N[C@@]12CCC(=O)[C@@H]3Oc4c(O)ccc5c4[C@@]31CCN(CC1CC1)[C@@H]2C5`, the inhibition in assay [1] is 63%. The compound also had an IC50 on Mu-type opioid receptor of 3.29 nM. The Activity in assay [2] was determined as 30; in assay [3], 25.
On to `CN1CC[C@]23c4c5ccc(O)c4O[C@H]2[C@@H](O)C=C[C@H]3[C@H]1C5`, for which the Activity in assay [4] was 67.
`CN1CC[C@]23c4c5ccc(O)c4O[C@H]2C(=O)CC[C@@]3(NC(=O)CSSCC(=O)N[C@@]23CCC(=O)[C@@H]4Oc6c(O)ccc7c6[C@@]42CCN(C)[C@@H]3C7)[C@H]1C5`: the IC50 on Mu-type opioid receptor was determined as 0.4 nM. The compound also registered an inhibition in assay [5] of 50%. In addition, in assay [6], the Activity was determined as 25.
`Oc1ccc2c3c1O[C@H]1c4[nH]c5ccccc5c4C[C@@]4(O)[C@@H](C2)N(CC2CC2)CC[C@]314` yielded an Activity in assay [4] of 25.
On the same count and under the same terms, with `C=CCN(CC=C)[C@@H](Cc1ccc(O)cc1)C(=O)NC(C)(C)C(=O)NC(C)(C)C(=O)N[C@@H](Cc1ccccc1)C(=O)N[C@@H](CC(C)C)C(=O)O` ({Tyr(Nα,Nα-allyl2)}-[Aib][Aib]FL-OH) the figure was 24.
